Measured values: ChEMBL document CHEMBL4118110, “The identification of inhibitory compounds of Rickettsia prowazekii methionine aminopeptidase for antibacterial applications” (Bioorg Med Chem Lett, 2018)
pIC50: −log10 of the molar value.

test: Solubility of the compound; type: physicochemical

Compound	solubility
NCc1nnnn1-c1cccc(Br)c1	Insoluble
C=CCNC(=O)c1cc(-c2ccccn2)nc2ccccc12	Insoluble
CCCNC(=O)c1cc(-c2ccccn2)nc2ccccc12	Insoluble
O=C(O)c1cc(-c2ccc(Cl)cc2)n[nH]1	Insoluble

test: (§1) Inhibition of Rickettsia prowazekii N-terminal His6-tagged methionine aminopeptidase 1 expressed in Escherichia coli DLB3 Rosetta cells using Met-AMC as substrate preincubated for 1 hr followed by 30 mins incubation after substrate addition measured after 90 mins in presence of MnCl2 by fluorescence assay
Method in brief: (§2)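 Recombinant R. prowazekii MetAP with Mn(II) as the metal cofactor. Met-AMC substrate; release of free AMC is followed by fluorescence (excitation 360 nm, emission 460 nm). Activity is the slope of fluorescence versus time, compared with an uninhibited control.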

Compound	pIC50
O=C(O)c1cc2ccc(F)cc2oc1=O	5.08
CCCCn1cnc2sc(C(=O)O)c(C)c2c1=O	5.51
Nc1nnc(SCCC(=O)OC2CCCCC2)[nH]1	5.03
Cc1ccc(C(=O)CSc2nnc(C)[nH]2)c(C)c1	6.40
O=C(O)c1cc(-c2ccccc2)on1	5.85
CNS(=O)(=O)c1ccc(C(=O)O)o1	6.57
COc1ccc2c(C)c(C(=O)O)[nH]c2c1	5.43
Cc1csc(-c2ccccn2)n1	5.96
Cc1n[nH]c(SCC(=O)c2cccc([N+](=O)[O-])c2)n1	5.92
Nc1nnc(SCc2cccc3ccccc23)[nH]1	5.30
CC(=O)Nc1ccc(C(=O)CSc2nnc(N)[nH]2)cc1	5.00

test: as §1, with “cells at 10 uM” for “cells”, “assay relative to control” for “assay”; method in brief: as §2

Compound	inhibition
O=C(O)c1cc2ccc(F)cc2oc1=O	23 to 78%
CCCCn1cnc2sc(C(=O)O)c(C)c2c1=O	46 to 54%
Cc1ccc(C(=O)CSc2nnc(C)[nH]2)c(C)c1	54 to 68%
O=C(O)c1cc(-c2ccccc2)on1	80 to 82%
CNS(=O)(=O)c1ccc(C(=O)O)o1	43 to 91%
COc1ccc2c(C)c(C(=O)O)[nH]c2c1	28 to 80%
Cc1csc(-c2ccccn2)n1	85 to 89%
Nc1n[nH]c(SCC(=O)c2cccc([N+](=O)[O-])c2)n1	8 to 49%
O=C(O)c1ccc(-c2ccc(Cl)c(Cl)c2)o1	46 to 51%
CN(C)C(=O)CSc1n[nH]c(-c2ccco2)n1	1 to 3%
O=C(O)c1ccc(S(=O)(=O)N2CCOCC2)o1	8 to 67%
Cc1c(C(=O)O)sc2[nH]c(=S)[nH]c(=O)c12	45 to 46%
Cc1cccc(CSc2nnc(N)[nH]2)c1	27 to 46%
CCSc1nnc([C@@H]2CCCN2)o1	1 to 34%
N#CC1=C(c2ccccc2)CSC(c2ccccn2)=NC1=N	2 to 20%
Cc1nnc(SCC(=O)N2CCCc3ccccc32)[nH]1	43 to 44%
c1ccc(-c2nc3ccccc3o2)nc1	1 to 46%
COc1cccc(C(=O)Nc2ccsc2C(=O)O)c1	1 to 32%
O=C(O)c1cc(=O)c2ccccc2[nH]1	7 to 59%
O=C(O)c1cnccn1	42 to 45%
Cc1ccccc1-c1nnc(C(C)N)o1 (stereo not drawn)	2 to 39%
CCc1n[nH]c(SCC(=O)c2cc(C)ccc2C)n1	11 to 43%

Compound	inhibition
CC(=O)c1c(C(=O)O)nn(-c2ccc(Cl)cc2)c1C	17 to 20%
CCc1nnc(SCC(=O)OC)[nH]1	6 to 25%
CC(C)(C)c1ccc(OCCSc2nnc(N)[nH]2)cc1	25 to 28%
Nc1nnc(SCc2cccc3ccccc23)[nH]1	74 to 83%
O=c1[nH]c2cc(Cl)ccc2n(Cc2ccccc2)c1=O	1 to 62%
Nc1nnc(SCc2cccc(Cl)c2)[nH]1	1 to 23%
c1ccc(-c2n[nH]c(-c3ccccn3)n2)cc1	6 to 23%
Cc1nnc(CN)o1	13 to 32%
CC(=O)c1c(O)nc2ccccn12	16 to 43%
Oc1ccc(-c2ccc(F)cc2)nn1	44 to 66%
O=C(O)c1c(-c2ccccc2)c(-c2ccccc2)n[nH]c1=O	33 to 71%
CN(C)Cc1cc(C(=O)O)no1	2 to 60%
CCc1nnc(SCC(=O)c2ccc(C)cc2)[nH]1	11 to 14%
N#Cc1cccc(NCc2ccc(O)c3ncccc23)c1	1 to 5%
Nc1n[nH]c(SCC(=O)c2cc3ccccc3o2)n1	21 to 28%
Cc1ccc(-n2nnc(C(=O)O)c2C2CC2)cc1	1 to 44%
Cc1cc(C)cc(OCCSc2nnc(N)[nH]2)c1	38 to 39%
Nc1nnc(SCCN2CCCCC2)[nH]1	1 to 34%
CC(=O)Nc1ccc(C(=O)CSc2nnc(N)[nH]2)cc1	89%
O=C(O)c1cn(-c2ccccc2)nn1	1 to 47%
CC(C)c1ccc(CSc2nnc(N)[nH]2)cc1	48 to 90%
